Screening data: PubChem, several laboratories
Rows were chosen to be rich in hits. Some 2.7% of all compounds tested hit in one or more screens of this group.
Rev-erbA mod – Rev-erb alpha (human) modulation | Rev-erbα–FITC-DNA binding, fluorescence polarization, 90 min | activity, % at 10 µM | AID 1259318 | P20393 | actives 0.79% (n = 370,000);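 active means activity above about 14%, limit read from the data; passing the limit was not always enough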;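 further: 0% = DMSO wells with 35 nM protein and 100% = DMSO wells with 750 nM protein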
Target sequence (P20393 whole entry, looked up): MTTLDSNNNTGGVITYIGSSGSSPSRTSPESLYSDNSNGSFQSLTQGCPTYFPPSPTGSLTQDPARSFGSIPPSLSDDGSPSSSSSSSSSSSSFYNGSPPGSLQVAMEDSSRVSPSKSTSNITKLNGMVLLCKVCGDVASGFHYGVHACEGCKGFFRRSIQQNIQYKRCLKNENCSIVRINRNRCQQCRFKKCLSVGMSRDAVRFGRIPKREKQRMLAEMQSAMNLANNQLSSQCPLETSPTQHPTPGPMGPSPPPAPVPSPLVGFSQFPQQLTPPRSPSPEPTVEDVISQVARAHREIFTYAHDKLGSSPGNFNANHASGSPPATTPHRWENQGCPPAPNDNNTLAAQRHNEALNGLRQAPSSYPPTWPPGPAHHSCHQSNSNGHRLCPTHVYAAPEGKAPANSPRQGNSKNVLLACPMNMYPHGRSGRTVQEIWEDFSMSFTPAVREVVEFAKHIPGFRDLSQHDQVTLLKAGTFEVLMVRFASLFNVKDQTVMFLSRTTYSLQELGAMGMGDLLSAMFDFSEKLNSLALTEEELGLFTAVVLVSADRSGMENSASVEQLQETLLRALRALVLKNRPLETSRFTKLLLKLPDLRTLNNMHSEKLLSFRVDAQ
PG9 binder – PG9 antibody binding by small molecule | TR-FRET gp120-PG9 antibody binding | inhibition, % at 6.7 µM | actives 0.43% (n = 360,000) | AID 624416; in the data active means inhibition above about 8.5%
MC4R antagonist – antagonists of human melanocortin 4 receptor (MC4R) | actives 0.48% (n = 360,000) | P32245 | inhibition, % at 6.5 µM | AID 540295 | MC4R-expressing cells, MTII-stimulated cAMP, LANCE TR-FRET;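 active means inhibition above its plate's cutoff, the mean of tested wells on that plate plus 3 SD, cut at about 29% in these data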;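 further: 0% = Melanotan II alone and 100% = Melanotan II plus saturating MCL0020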
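Assay system: U2OS-MC4R stable cell line; Also added: Melanotan II; Technique: Eu-cAMP/anti-cAMP TR-FRET, emission 671 nm; Times: 30-min compound, 1-h challenge, 1-h detection, room temperature.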
NR2E3 ag-1 – human photoreceptor-specific nuclear receptor agonism. Q9Y5X4. CHO-S Gal4-NCOR/VP16-NR2E3 two-hybrid, luciferase. inhibition of corepressor binding, % at 3.98 µM. actives 0.35% (n = 360,000). AID 602229;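 active means inhibition above the mean of all tested compounds plus 3 SD, cut at about 70% in these data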;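 further: 0% = DMSO with NR2E3 transfected cells and 100% = cells lacking NR2E3 construct; higher means lower luciferase signal from less NR2E3 corepressor binding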
NR2E3 ag-2 – activates human photoreceptor nuclear receptor NR2E3. actives 0.12% (n = 320,000). Q9Y5X4. inhibition of corepressor binding, % at 4.78 µM. GST-NR2E3/biotin-RetCOR TR-FRET, 1536-well. AID 2300;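 active means percent inhibition above the cutoff of mean plus 3 SD of all tested compounds, set per screening campaign, cut at about 20% in these data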;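 further: 0% = DMSO wells and 100% = biotin wells as full block of FRET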
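Format: 1536-well format; test system: GST-NR2E3 and biotin-RetCOR proteins; read-out basis: percent inhibition of TR-FRET ratio; timing: 5 h incubation at 4 °C; detection: time-resolved FRET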
MC4R ag barr – agonists of human melanocortin 4 receptor (MC4R) beta-arrestin; U2OS MC4R beta-arrestin complementation, luminescence; percent of melanotan II response, DMSO zero; activation, % at 8.9 µM; actives 0.98% (n = 360,000); AID 540308;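 active means activation above a per-plate cutoff, the mean activation of sample wells on that plate plus 3 SD, cut at about 8% in these data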
U2OS cAMP counter – counter-screen for MC4R antagonists: nonselective cAMP signaling inhibitors. parental U2OS, forskolin cAMP, LANCE TR-FRET. inhibition, % at 6.5 µM. actives 26% (n = 1,600). shares compounds with MC4R antagonist. AID 602193;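 active means mean inhibition over triplicates above the low-control well mean plus 3 SD, set per campaign, cut at about 13% in these data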;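 further: signal is single emission at 671 nm which falls as cellular cAMP rises; 0% = forskolin-stimulated wells and 100% = buffer without forskolin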
MC4R cAMP antag – human MC4R cAMP antagonism confirmation. MC4R-expressing cells, MTII-stimulated cAMP, TR-FRET. actives 27% (n = 1,600). AID 602195. shares compounds with MC4R antagonist. inhibition, % at 6.5 µM; in the data active means inhibition above about 29%;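 further: 0% = agonist stimulated wells alone and 100% = agonist stimulated wells plus saturating reference antagonist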
Starred values were filed as active, the others as inactive; · = not tested or not shown.

SMILES	Rev-erbA mod	PG9 binder	MC4R antagonist	NR2E3 ag-1	NR2E3 ag-2	MC4R ag barr	U2OS cAMP counter	MC4R cAMP antag
COc1ccc(OCCN2CCC(C(=O)NC(c3ccc(Cl)cc3)c3ncccc3C)CC2)cc1 (centres undefined)	·	·	10	-16	·	0	·	·
COC(=O)c1ccc(Nc2nc(N3CCOCC3)nc(N3CCOCC3)n2)cc1	-6	0	6	15	0	0	·	·
CCCCn1c(=O)[nH]c(=O)c2c1nc(-c1ccc(OC(F)F)c(OC)c1)n2C	6	0	3	-18	0	0	·	·
O=C(Oc1cncc(Cl)c1)c1sccc1Cl	1	2	33*	-7	2	3	-1	-9
CC(C)(C)OC(=O)NCc1ccc(NC(=O)c2nc[nH]c2C(=O)NCCCNC(=O)c2[nH]cnc2C(=O)Nc2ccc(CNC(=O)OC(C)(C)C)cc2)cc1	·	·	31*	-14	·	8.7*	3	8
CCCCCCOc1ccc(OC(=O)c2ccncc2)cc1	1	2	0	3	3	-1	·	·
COc1ccccc1NS(=O)(=O)c1ccc(C(=O)NCc2ccc(S(N)(=O)=O)cc2)cc1	-8	-1	5	-7	·	1	·	·
Cc1ccc2c(c1)c1c3n2CCCNC3CCC1 (centres undefined)	1	-1	-7	17	0	0	·	·
COc1cccc(CNn2c(-c3cccc(C)c3)nc3ccccc3c2=O)c1O	2	1	5	0	0	0	·	·
O=C(CNS(=O)(=O)c1ccc2ccccc2c1)OCC(=O)c1ccc(Br)s1	5	3	47*	-9	17	5	23*	43*
COc1ccc(CC(=O)OCc2cc3ccccc3[nH]c2=O)cc1	-2	0	3	-12	0	0	·	·
CN(/N=C/c1cc(Cl)cc(Cl)c1O)c1c(Cl)cccc1[N+](=O)[O-]	7	-3	30*	-20	1	0	-4	12
Cc1ccc(-n2nc3ccc(NC(=S)NC(=O)/C=C/c4ccco4)cc3n2)cc1	-10	8	41*	-160	7	2	5	26
CSCCC(NC(=O)c1ccc([N+](=O)[O-])cc1Cl)C(=O)OC(C)C(=O)NCc1ccco1 (centres undefined)	2	1	29*	10	0	-2	8	18
O=C(c1cccs1)N1CCc2c([nH]c3ccccc23)C1c1ccc(Cl)cc1 (centres undefined)	-4	-1	11	-25	0	-1	·	·
Nc1n[nH]c(N)c1N=Nc1ccc(F)cc1	1	-3	10	-23	-5	1	·	·
CC(C)CC1NC(=O)C(CCCN)NC(=O)C(C(C)C)NC(=O)C2CCCN2C(=O)C(Cc2ccccc2)NC(=O)C(CC(C)C)NC(=O)C(CCCN)NC(=O)C(C(C)C)NC(=O)C2CCCN2C(=O)C(Cc2ccccc2)NC1=O (centres undefined)	4	·	·	·	·	·	·	·
COc1ccccc1CNCc1cc(OC)c(OC)c(OC)c1	-6	-3	30*	-28	-1	-1	0	-7
COc1cccc(-c2cc(C(=O)N3CC4(C)CC3CC(C)(C)C4)no2)c1 (centres undefined)	-1	2	1	-25	4	1	·	·
COc1cc2cc(C(=O)NCCc3ccccc3)[nH]c2cc1OC	-4	-1	-1	7	·	-1	·	·
Cc1ccc([C@H]2C(C#N)=C(N)Oc3cc(C)oc(=O)c32)o1	3	1	30*	-30	1	0	-2	-8
Cc1cccc(CS(=O)(=O)c2ncc(Cl)c(C(=O)NCc3ccccc3)n2)c1	11	2	52*	9	0	-5	27*	57*
CC(=O)N1N=C(c2ccccc2)CC1c1cccs1 (centres undefined)	2	1	29*	-5	·	0	-3	-15
COc1ccccc1NC(=O)C1CCCN(C(=O)Nc2ccc(F)cc2)C1 (centres undefined)	5	-2	-1	-17	1	-2	·	·
O=C1OCCC1Sc1nc2cc(Cl)ccc2n1Cc1ccccc1 (centres undefined)	3	4	48*	-2	2	-2	12	33*
SMILES	Rev-erbA mod	PG9 binder	MC4R antagonist	NR2E3 ag-1	NR2E3 ag-2	MC4R ag barr	U2OS cAMP counter	MC4R cAMP antag
Cc1cc(C)nc(SCc2nnc(SCC(=O)O)n2-c2ccccc2)n1	6	-1	31*	-6	1	1	-2	1
COCCNc1nc(Oc2ccc(NC(C)=O)cc2)c2sc(-c3ccccc3)cc2n1	1	-1	47*	-23	·	6	-2	8
O=C(OCc1cc2ccccc2[nH]c1=O)c1ccccn1	3	-1	9	-20	4	-1	·	·
COc1ccc(S(=O)(=O)N2CCCCCC2)cc1C(=O)Nc1cccc(C)n1	0	-3	-1	-4	-2	3	·	·
CC(C)CCC(C(=O)O)C(C)CC(=O)NC1CCCCC1 (centres undefined)	2	0	-2	6	-1	-2	·	·
Cc1nn(-c2ccccc2)c(Cl)c1CN(C(=O)CCl)c1ccc(Cl)cc1	1	-1	40*	-18	5	11*	-37	47*
COc1ccc(/C=N/NC(=O)C2COc3ccccc3O2)cc1OC (centres undefined)	-5	1	29*	2	-1	2	-2	-12
CCCOc1ccc(NCC(=O)Nc2ccc(C)cc2C)cc1	-1	0	0	-31	2	-1	·	·
COc1ccc(C(CNC(=O)c2cc(F)c(F)c(F)c2F)N2CCOCC2)cc1 (centres undefined)	-10	1	31*	-12	4	-2	19*	36*
CCOC(=O)c1sc2nc(N3CCCC3)c3c(c2c1N)CC(C)(C)OC3	-2	3	0	-6	2	1	·	·
Cc1c(C(=O)NCCSCc2ccccc2)cccc1[N+](=O)[O-]	-2	2	35*	-8	3	0	3	-5
Oc1ccc(Br)cc1/C=N/n1cnc2ccccc21	2	-3	-1	-41	-1	1	·	·
CN1CCN(C(=O)CCN2C(=O)c3ccccc3S2(=O)=O)CC1	9	1	-1	13	-1	-1	·	·
CCOc1ccc(C(=O)CCC(=O)NCC(=O)OCc2ccccc2)cc1OCC	-3	0	32*	-13	3	2	13	24
O=C(CN1CCN(c2ccccc2F)CC1)c1ccc(O)cc1O	-2	-1	0	-20	5	-5	·	·
O=S(=O)([O-])CCC[N+]1(CC#Cc2ccccc2)CCCCC1	-1	-2	35*	8	4	0	-1	4
